Test results: ChEMBL document CHEMBL4351026, “Antifungal activity, mode of action variability, and subcellular distribution of coumarin-based antifungal azoles” (Eur J Med Chem, 2019)
≈ marks a conversion by molar mass, not a printed value. Calls of active or inactive are those of the source. The calls are words filed in the database; no cut-off is given here.

What was measured:
Candida albicans [1] = assay: Antifungal activity against Candida albicans P-87 assessed as reduction in fungal cell growth incubated for 24 hrs by MTT based broth double dilution method; format: functional; settings: P-87, 24 h
Summary of the method: (§1)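 Broth double-dilution in Casitone broth. Starter cultures were grown 24 or 48 h at 37 °C, 5% CO₂, diluted 1:100, and added to serial two-fold dilutions at 64 to 0.007 µg/mL. Final inoculum was 5 x 10^4 to 5 x 10^5 CFU/mL; DMSO was 0.0012–1.3%. Plates were incubated at 37 °C, 5% CO₂, then MTT was added for 2 h. MIC followed CLSI M27-A3. Triplicates, two independent experiments.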

Candida dubliniensis = assay: Antifungal activity against Candida dubliniensis T-99 assessed as reduction in fungal cell growth incubated for 24 hrs by MTT based broth double dilution method; format: functional; settings: T-99, 24 h; summary of the method: as §1
Candida parapsilosis [2] = assay: Antifungal activity against Candida parapsilosis ATCC 90018 assessed as reduction in fungal cell growth incubated for 24 hrs by MTT based broth double dilution method; format: functional; settings: Lodderomyces parapsilosis, ATCC 90018, 24 h; summary of the method: as §1
Nakaseomyces glabratus [3] = assay: Antifungal activity against Candida glabrata 192 assessed as reduction in fungal cell growth incubated for 24 hrs by MTT based broth double dilution method; format: functional; settings: Nakaseomyces glabratus, 192, 24 h; summary of the method: as §1
Candida albicans [4] = assay: Antifungal activity against Candida albicans SN152 assessed as reduction in fungal cell growth incubated for 24 hrs by MTT based broth double dilution method; format: functional; settings: SN152, 24 h; summary of the method: as §1
Nakaseomyces glabratus [5] = assay: Antifungal activity against Candida glabrata ATCC 66032 assessed as reduction in fungal cell growth incubated for 24 hrs by MTT based broth double dilution method; format: functional; settings: ATCC 66032, 24 h; summary of the method: as §1
Nakaseomyces glabratus [6] = assay: Antifungal activity against Candida glabrata ATCC 2001 assessed as reduction in fungal cell growth incubated for 24 hrs by MTT based broth double dilution method; format: functional; settings: ATCC 2001, 24 h; summary of the method: as §1
[7] = test system: Meyerozyma guilliermondii; assay: Antifungal activity against Candida guilliermondii T-47 assessed as reduction in fungal cell growth incubated for 24 hrs by MTT based broth double dilution method; format: functional; settings: T-47, 24 h; summary of the method: as §1
Candida parapsilosis [8] = assay: Antifungal activity against Candida parapsilosis ATCC 22019 assessed as reduction in fungal cell growth incubated for 24 hrs by MTT based broth double dilution method; format: functional; settings: Lodderomyces parapsilosis, ATCC 22019, 24 h; summary of the method: as §1
Candida albicans [9] = assay: Antifungal activity against Candida albicans ATCC 90028 assessed as reduction in fungal cell growth incubated for 24 hrs by MTT based broth double dilution method; format: functional; settings: ATCC 90028, 24 h; summary of the method: as §1
Candida albicans [10] = assay: Antifungal activity against Candida albicans SN152 assessed as reduction in fungal cell growth incubated for 48 hrs by MTT based broth double dilution method; format: functional; settings: SN152, 48 h; summary of the method: as §1
Nakaseomyces glabratus [11] = assay: Antifungal activity against Candida glabrata 192 assessed as reduction in fungal cell growth incubated for 48 hrs by MTT based broth double dilution method; format: functional; settings: Nakaseomyces glabratus, 192, 48 h; summary of the method: as §1
Candida albicans [12] = assay: Antifungal activity against Candida albicans ATCC 90028 assessed as reduction in fungal cell growth incubated for 48 hrs by MTT based broth double dilution method; format: functional; settings: ATCC 90028, 48 h; summary of the method: as §1
Nakaseomyces glabratus [13] = assay: Antifungal activity against Candida glabrata ATCC 66032 assessed as reduction in fungal cell growth incubated for 48 hrs by MTT based broth double dilution method; format: functional; settings: ATCC 66032, 48 h; summary of the method: as §1
Candida albicans [14] = assay: Antifungal activity against ERG11/ERG3 knocked out Candida albicans SN152 assessed as zone of inhibition at 25 ug […] by disk diffusion method; format: functional, organism-based
Cytochrome P450 3A4 = Cytochrome P450 3A4 (Homo sapiens, UniProt P08684); assay: Inhibition of recombinant human CYP3A4 using Luciferin-PPXE as substrate preincubated for 10 mins followed by NADPH addition measured after 15 mins by luminometric method; format: ADME
Sequence of Cytochrome P450 3A4 (P08684 whole entry): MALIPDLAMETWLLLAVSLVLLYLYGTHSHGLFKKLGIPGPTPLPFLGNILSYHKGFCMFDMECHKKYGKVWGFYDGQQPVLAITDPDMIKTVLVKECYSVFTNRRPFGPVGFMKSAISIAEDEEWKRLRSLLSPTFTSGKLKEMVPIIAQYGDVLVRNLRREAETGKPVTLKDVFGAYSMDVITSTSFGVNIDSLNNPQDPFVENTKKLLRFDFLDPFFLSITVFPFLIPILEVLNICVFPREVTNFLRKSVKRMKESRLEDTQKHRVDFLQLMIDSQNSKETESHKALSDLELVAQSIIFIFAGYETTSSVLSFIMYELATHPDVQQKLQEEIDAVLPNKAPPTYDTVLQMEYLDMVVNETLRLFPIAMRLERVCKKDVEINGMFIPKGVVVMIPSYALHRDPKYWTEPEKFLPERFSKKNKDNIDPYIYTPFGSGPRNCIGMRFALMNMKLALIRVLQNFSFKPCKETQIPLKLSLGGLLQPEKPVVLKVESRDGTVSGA
Summary of the method: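 P450-Glo luminescent assay, Luciferin-PPXE substrate. Compound was mixed with membranes containing recombinant human CYP3A4; controls were vehicle with membranes lacking CYP3A4. After 10 min preincubation at 37 °C, NADPH regeneration reagent was added and the mixture kept 15 min at 37 °C. Luciferin detection reagent stopped the reaction; after 20 min at room temperature, luminescence was read. Duplicates.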

Candida albicans [15] = assay: Antifungal activity against Candida albicans SN152 assessed as zone inhibition at 25 ug incubated for 24 hrs by disk diffusion method; format: functional, organism-based
Summary of the method: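 Strains were streaked on YPD agar and grown at 30 °C: 24 h for parental SN152, 48 h for the erg11ΔΔ erg3ΔΔ mutant. Colonies were suspended in PBS and adjusted to OD 0.02 (SN152) or 0.03 (mutant), then spread on Casitone plates. A 6-mm disk loaded with 25 µg compound was placed centrally. Plates were incubated at 30 °C and photographed after 24 h.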

Structure (SMILES) | MIC (Candida albicans [1]) | MIC (Candida dubliniensis) | MIC (Candida parapsilosis [2]) | MIC (Nakaseomyces glabratus [3]) | MIC (Candida albicans [4]) | MIC (Nakaseomyces glabratus [5]) | MIC (Nakaseomyces glabratus [6]) | MIC [7] | MIC (Candida parapsilosis [8]) | MIC (Candida albicans [9]) | MIC (Candida albicans [10]) | MIC (Nakaseomyces glabratus [11]) | MIC (Candida albicans [12]) | MIC (Nakaseomyces glabratus [13]) | inhibition zone (IZ) (Candida albicans [14]) | IC50 (Cytochrome P450 3A4) | inhibition zone (IZ) (Candida albicans [15])
O=C(NCC(O)(Cn1cncn1)c1ccc(F)cc1F)c1cc2ccccc2oc1=O (racemic) | 0.125 µg/mL (≈ 0.293 µM) | 0.5 µg/mL (≈ 1.17 µM) | 0.25 µg/mL (≈ 0.586 µM) | 1 µg/mL (≈ 2.35 µM) | 0.25 µg/mL (≈ 0.586 µM) | 1 µg/mL (≈ 2.35 µM) | 4 µg/mL (≈ 9.38 µM) | 1 µg/mL (≈ 2.35 µM) | 2 µg/mL (≈ 4.69 µM) | 0.25 µg/mL (≈ 0.586 µM) | – | – | – | – | – | – | –
O=C(NCC(O)(Cn1cncn1)c1ccc(F)cc1F)c1cc2ccc(Cl)cc2[nH]c1=O (racemic) | 1 µg/mL (≈ 2.17 µM) | 8 µg/mL (≈ 17.4 µM) | 1 µg/mL (≈ 2.17 µM) | 16 µg/mL (≈ 34.8 µM) | 0.5 µg/mL (≈ 1.09 µM) | 64 µg/mL (≈ 139 µM) | > 64 µg/mL | 8 µg/mL (≈ 17.4 µM) | 8 µg/mL (≈ 17.4 µM) | 1 µg/mL (≈ 2.17 µM) | – | – | – | – | – | – | –
Clc1ccccc1C(c1ccccc1)(c1ccccc1)n1ccnc1 [CLOTRIMAZOLE] | 0.007 µg/mL (≈ 0.0203 µM) | 0.007 µg/mL (≈ 0.0203 µM) | 0.007 µg/mL (≈ 0.0203 µM) | 0.06 µg/mL (≈ 0.174 µM) | 0.007 µg/mL (≈ 0.0203 µM) | – | 0.5 µg/mL (≈ 1.45 µM) | 0.007 µg/mL (≈ 0.0203 µM) | 0.007 µg/mL (≈ 0.0203 µM) | 0.007 µg/mL (≈ 0.0203 µM) | 0.007 µg/mL (≈ 0.0203 µM) | 0.25 µg/mL (≈ 0.725 µM) | 0.007 µg/mL (≈ 0.0203 µM) | – | – | – | –
CCC(C)n1ncn(-c2ccc(N3CCN(c4ccc(OCC5COC(Cn6cncn6)(c6ccc(Cl)cc6Cl)O5)cc4)CC3)cc2)c1=O (racemic) [ITRACONAZOLE] | 0.007 µg/mL (≈ 0.00992 µM) | 0.06 µg/mL (≈ 0.085 µM) | 0.007 µg/mL (≈ 0.00992 µM) | 0.125 µg/mL (≈ 0.177 µM) | 0.007 µg/mL (≈ 0.00992 µM) | 1 µg/mL (≈ 1.42 µM) | 1 µg/mL (≈ 1.42 µM) | 0.03 µg/mL (≈ 0.0425 µM) | 0.03 µg/mL (≈ 0.0425 µM) | 0.007 µg/mL (≈ 0.00992 µM) | 0.007 µg/mL (≈ 0.00992 µM) | 0.125 µg/mL (≈ 0.177 µM) | 0.007 µg/mL (≈ 0.00992 µM) | > 64 µg/mL | – | – | –
COc1ccc2cc(C(=O)NCC(O)(Cn3cncn3)c3ccc(F)cc3F)c(=O)[nH]c2c1 (racemic) | 2 µg/mL (≈ 4.39 µM) | > 64 µg/mL | 2 µg/mL (≈ 4.39 µM) | > 64 µg/mL | 4 µg/mL (≈ 8.78 µM) | > 64 µg/mL | > 64 µg/mL | > 64 µg/mL | > 64 µg/mL | 1 µg/mL (≈ 2.2 µM) | – | – | – | – | – | – | –
O=C(NCC(O)(Cn1cncn1)c1ccc(F)cc1F)c1cc2ccc(O)cc2oc1=O (racemic) | 64 µg/mL (≈ 145 µM) | > 64 µg/mL | > 64 µg/mL | > 64 µg/mL | > 64 µg/mL | > 64 µg/mL | 64 µg/mL (≈ 145 µM) | > 64 µg/mL | > 64 µg/mL | 64 µg/mL (≈ 145 µM) | – | – | – | – | – | – | –
CCC(CC)Oc1ccc2cc(C(=O)NCC(O)(Cn3ccnc3)c3ccc(F)cc3F)c(=O)oc2c1 (racemic) | 0.015 µg/mL (≈ 0.0293 µM) | 0.25 µg/mL (≈ 0.489 µM) | 0.125 µg/mL (≈ 0.244 µM) | 1 µg/mL (≈ 1.95 µM) | 0.03 µg/mL (≈ 0.0586 µM) | 2 µg/mL (≈ 3.91 µM) | 4 µg/mL (≈ 7.82 µM) | 0.125 µg/mL (≈ 0.244 µM) | 0.25 µg/mL (≈ 0.489 µM) | 0.03 µg/mL (≈ 0.0586 µM) | 0.06 µg/mL (≈ 0.117 µM) | 2 µg/mL (≈ 3.91 µM) | 0.06 µg/mL (≈ 0.117 µM) | 4 µg/mL (≈ 7.82 µM) | Active | 332 nM | Active
O=C(NCC(O)(Cn1cncn1)c1ccc(F)cc1F)c1cc2ccccc2[nH]c1=O (racemic) | 1 µg/mL (≈ 2.35 µM) | 8 µg/mL (≈ 18.8 µM) | 2 µg/mL (≈ 4.7 µM) | 16 µg/mL (≈ 37.6 µM) | 0.5 µg/mL (≈ 1.18 µM) | > 64 µg/mL | 64 µg/mL (≈ 150 µM) | 8 µg/mL (≈ 18.8 µM) | 8 µg/mL (≈ 18.8 µM) | 2 µg/mL (≈ 4.7 µM) | – | – | – | – | – | – | –
CCC(CC)Oc1ccc2cc(C(=O)NCC(O)(Cn3cncn3)c3ccc(F)cc3F)c(=O)oc2c1 (racemic) | 0.125 µg/mL (≈ 0.244 µM) | 2 µg/mL (≈ 3.9 µM) | 0.5 µg/mL (≈ 0.976 µM) | 4 µg/mL (≈ 7.8 µM) | 0.25 µg/mL (≈ 0.488 µM) | > 64 µg/mL | 32 µg/mL (≈ 62.4 µM) | 2 µg/mL (≈ 3.9 µM) | 2 µg/mL (≈ 3.9 µM) | 0.125 µg/mL (≈ 0.244 µM) | 0.5 µg/mL (≈ 0.976 µM) | 8 µg/mL (≈ 15.6 µM) | 0.5 µg/mL (≈ 0.976 µM) | > 64 µg/mL | – | ≥ 2500 nM | –
Clc1ccc(COC(Cn2ccnc2)c2ccc(Cl)cc2Cl)c(Cl)c1 (centres undefined) [MICONAZOLE] | 0.007 µg/mL (≈ 0.0168 µM) | 0.06 µg/mL (≈ 0.144 µM) | 0.06 µg/mL (≈ 0.144 µM) | 0.06 µg/mL (≈ 0.144 µM) | 0.007 µg/mL (≈ 0.0168 µM) | 2 µg/mL (≈ 4.81 µM) | 1 µg/mL (≈ 2.4 µM) | 0.06 µg/mL (≈ 0.144 µM) | 0.003 µg/mL (≈ 0.00721 µM) | 0.007 µg/mL (≈ 0.0168 µM) | 0.015 µg/mL (≈ 0.036 µM) | 0.125 µg/mL (≈ 0.3 µM) | 0.015 µg/mL (≈ 0.036 µM) | 4 µg/mL (≈ 9.61 µM) | Active | – | Active
COc1ccc2cc(C(=O)NCC(O)(Cn3cncn3)c3ccc(F)cc3F)c(=O)oc2c1 (racemic) | 0.125 µg/mL (≈ 0.274 µM) | 4 µg/mL (≈ 8.76 µM) | 0.25 µg/mL (≈ 0.548 µM) | 4 µg/mL (≈ 8.76 µM) | 0.5 µg/mL (≈ 1.1 µM) | 32 µg/mL (≈ 70.1 µM) | 8 µg/mL (≈ 17.5 µM) | 1 µg/mL (≈ 2.19 µM) | 2 µg/mL (≈ 4.38 µM) | 0.25 µg/mL (≈ 0.548 µM) | – | – | – | – | – | – | –
